# Results gathered from unrelated publications.
# Protocols differ between the studies behind these lines.
# Read-out: cell growth or viability
SMILES,cell line,test,conditions,viability
CC(=O)c1nn(-c2ccc(C)cc2)/c(=N/N=C(\C)c2ccc(NC(=O)c3ccccc3)cc2)s1,HepG2,MTT,78 nM,73.6%
O=C(C=Cc1ccccc1)Nc1ccc(Oc2nnc(-c3ccc(Cl)cc3)c3ccccc23)cc1,HepG2,MTT,"10 µM, 24 h",2.63%
CC(C)(C)c1cnc(CSc2cnc(NC(=O)C3CCN(CCCCCCCCSc4cccc5c4C(=O)N(C4CCC(=O)NC4=O)C5=O)CC3)s2)o1 (stereo not drawn),HH,CCK-8,50 nM,92.6%
CC(=O)Nc1ccc(/C(C)=N/N=c2\sc(C(C)=O)nn2-c2ccc(C)cc2)cc1,HepG2,MTT,0.625 µM,99.8%
CC(=NNC(=O)COc1ccc2c(C)c(Cc3ccccc3)c(=O)oc2c1C)c1ccc(Br)cc1,HepG2,MTT,0.4 µg/mL,58%
CC(C)(C)c1cnc(CSc2cnc(NC(=O)C3CCN(CCCCCSc4cccc5c4CN(C4CCC(=O)NC4=O)C5=O)CC3)s2)o1 (stereo not drawn),HH,CCK-8,50 nM,97.6%
S=C(Nc1ccccc1)Nc1ccc(Oc2nnc(-c3ccc(Cl)cc3)c3ccccc23)cc1,HepG2,MTT,"2.5 µM, 24 h",18%
CC(C)(C)c1cnc(CSc2cnc(NC(=O)C3CCN(C(=O)CCCSc4cccc5c4C(=O)N(C4CCC(=O)NC4=O)C5=O)CC3)s2)o1 (stereo not drawn),HH,CCK-8,10 nM,99.7%
CCOC(=O)c1nn(-c2cccc(Cl)c2)/c(=N/N=C(\C)c2ccc(NC(=O)c3ccccc3)cc2)s1,HepG2,MTT,2.5 µM,2.82%
O=C(Nc1ccc(Oc2nnc(-c3ccc(Cl)cc3)c3ccccc23)cc1)c1cccc([N+](=O)[O-])c1,HepG2,MTT,"10 µM, 24 h",6.17%
CCOC(=O)c1nn(-c2cccc(Cl)c2)/c(=N/N=C(\C)c2ccc(NC(=O)c3ccc(Cl)cc3)cc2)s1,HepG2,MTT,0.312 µM,3.13%
CC(=NNC(=O)c1ccncc1)c1ccc(Nc2nnc(-c3ccc(Cl)cc3)c3ccccc23)cc1,HepG2,MTT,"1.25 µM, 24 h",5.31%
CC(=O)c1nn(-c2ccccc2Cl)/c(=N/N=C(\C)c2ccc(NC(=O)c3ccccc3)cc2)s1,HepG2,MTT,10 µM,6.13%
CC(=NNC(=S)Nc1ccccc1)c1ccc(Nc2nnc(-c3ccc(Cl)cc3)c3ccccc23)cc1,HepG2,MTT,"10 µM, 24 h",4.26%
CC(C)(C)c1cnc(CSc2cnc(NC(=O)C3CCN(CCCCCCCCSc4cccc5c4CN(C4CCC(=O)NC4=O)C5=O)CC3)s2)o1 (stereo not drawn),HH,CCK-8,0.25 µM,0%
